# Laboratory results reported in the array DNA melting data of Ke et al. (doi:10.1101/2024.01.08.574731).
# Key:
# [1] = folding enthalpy; higher = less favourable; fluorescence melt of hairpins on a sequencing array, two-state fit; settings: sodium 0.088 M
# Outline: (§1)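 Two-state fits, bootstrapped, provided melting temperature and folding enthalpy from Cy3 fluorescence normalised to pre-quench Cy3 and to control constructs. Library hairpins with annealed Cy3 and quencher oligos were imaged on a sequenced MiSeq flow cell in 50 mM Na-HEPES pH 8.0, 25 mM NaCl, at 2.5 °C intervals up to 60 °C. Four replicates were combined with inverse-variance weighting. A 9.35 °C upward shift was applied to fitted temperatures to match UV melts.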
# [2] = melting temperature; fluorescence melt of hairpins on a sequencing array, two-state fit, raised by 9.35 °C to match UV melts; settings: sodium 0.088 M
# Outline: as §1
Sequence,folding enthalpy [1] [kcal/mol],Tm [2] [°C]
GTCCTTTCGAAAGAAGAC (((..(((....)))))),-15.3,28.5
GGATACGGAAACGTATCC (((((((....))))))),-40.9,64.2
CGCGGATAGTTCCGCG ((((((....)))))),-35.4,68.5
GATCCTATCAAGGATC ((((((....)))))),-34.3,54.6
GCGAATTTCGC ((((...)))),-24.8,48.8
GCACCGCGAAAGCTCTGC (((..((....))..))),-10.9,27.4
GATCGACCAATCGATC ((((((....)))))),-34.2,49
GAATTACGAAAGTACTTC (((.(((....))).))),-20.1,32.5
GGCATCCGAAAGGAGGCC (((.(((....))).))),-38.2,69.3
GCAAGGCGAAAGCGATGC (((..((....))..))),-11.4,53.4
GCTGTCCCGAAAGGGAGC (((..(((....)))))),-11,41.5
GAGCAGGGAAACCTGCCC (.(((((....))))).),-12.8,42.1
GGTCAAGGAAACTTGATC (.(((((....))))).),-34.1,42.1
GCGGGGGTCCGC ((((....)))),-22.6,61.7
GCCTTCGAAAGAACGGGC ((((((....)))..))),-23,41
GATCCGTCTACGGATC ((((((....)))))),-45.5,63.7
GATCCATAATTGGATC ((((((....)))))),-39.7,50.7
GATCTAAATCTAGATC ((((((....)))))),-25.2,35.4
CCTCGGAAACGAGG (((((....))))),-25.8,55.7
GGGAACGAAAGTTGCCCC ((((((....)))..))),-10.7,68.7
GTCCTGGGAAACCAGGGC (.(((((....))))).),-35.5,56.9
GCATTACGAAAGTATGC (((.(((....)))))),-26.9,48.7
GGAGGAGGAAACTCCTTC (.(((((....))))).),-28.7,53.4
GGACGACGAAAGTCTCC (((.(((....)))))),-27.1,47

Sequence,folding enthalpy [1] [kcal/mol],Tm [2] [°C]
GCAGGGCCGAAAGGCTGC (((..(((....)))))),-14.3,55.3
GGGCTTTCGAAAGAACCC (((..(((....)))))),-40,35.7
GCATCAGGAAACTGATGC (((((((....))))))),-46.9,67.1
GGCATCGAAAGATTTGCC ((((((....)))..))),-29.2,40.7
GCCGGGCGAAAGCCATGC ((..(((....)))..)),-14.4,42.4
GGAATCGGAAACGATTCC (((((((....))))))),-43.2,66.1
GGTGAGCGAAAGCTTACC (((.(((....))).))),-26.7,59.3
GCGTCACGAAAGTGCCGC (((.(((....))).))),-46.1,59.6
GGAATGAAAATTCC (((((....))))),-22.3,44.3
GAAGGCGGAAACGTCTTC ((((.((....)).)))),-45.1,53.1
GTGTCGGGAAACCGGTAC ((..(((....)))..)),-22.7,37.6
GTAAGCGCGAAAGCGTAC (((..(((....)))))),-9.28,28.8
GTTCGTGGAAACACGAGC (.(((((....))))).),-21.5,52.7
GGCAACGAAAGTTAGGCC ((((((....)))..))),-28.3,46.2
GCTCCGCGAAAGCCGCGC ((.(.((....)).).)),-11.8,36.2
GCTTCACGAAAGTGGAGC (((.(((....))).))),-43.7,58.3
GGAAACGAAAGTTGTTCC ((((((....)))..))),-9.91,24.9
GGCCAACCGAAAGGTGCC (((..(((....)))))),-23.8,50.4
GTATAGCGAAAGCTTAC (((.(((....)))))),-12.8,39.2
GTAAAACCGAAAGGTTAC (((..(((....)))))),-14.9,31
GATCTCGTCAGAGATC ((((((....)))))),-37.5,68.5
GTTACTGGAAACAGTGAC ((.((((....)))).)),-27.6,44.9
GATCTCAGTCGAGATC ((((((....)))))),-35.1,54.1
GAATGCCGAAAGGCGTTC (((.(((....))).))),-27.7,61.6

Sequence,folding enthalpy [1] [kcal/mol],Tm [2] [°C]
GGAACAGGAAACTGCTCC (((.(((....))).))),-31.1,40.8
GGATACGAAAGTAAGTCC ((((((....)))..))),-9.06,22.2
GATCCATCCGTGGATC ((((((....)))))),-46.6,52.9
GTGGTTGCGAAAGCACAC (((..(((....)))))),-15.6,42.7
GTCGGACGAAAGTCAGAC (((.(((....))).))),-39.9,59.3
GTTACCGAAAGGTCAAC ((((((....))).))),-13.4,32.8
GATCATCTTTATGATC ((((((....)))))),-32.3,47.9
GAGGTCCGAAAGGAACTC (((.(((....))).))),-40.6,61.5
GCGTAGTACGC ((((...)))),-20.8,53.1
GCGCACGAAAGTGTCCGC ((((((....)))..))),-18.6,48
GCTAGCGAAAGCTAGAGC ((((((....)))..))),-13.2,55
GCCCTGCGAAAGCTTGGC (((..((....))..))),-23,50.6
GTTTTGGAAACAAAAC ((((((....)))))),-31.6,49.3
GGGTGTCGAAAGACCCC (((.(((....)))))),-35.6,56.4
GTTGCTCGAAAGAGTAAC (((.(((....))).))),-35.1,52.4
GGGGTCGGAAACGGCCTC (.((.((....)).)).),-26.4,51.5
GTCCGCGAAAGCGAGAC ((((((....))).))),-14.2,59.2
GCAAGGCGAAAGCCACGC ((..(((....)))..)),-14.6,47.1
GCAAGCGGAAACGCTCAC (..((((....))))..),-9.17,30.5
GCGATGATTCGC ((((....)))),-23.3,50.9
GAGGTACGAAAGTAACTC (((.(((....))).))),-38.6,54.1
GCGTGCACGAAAGTGCGC (((..(((....)))))),-9.64,51.9
CGTCGGCGGAAACGCACG (((..(((....)))))),-18.3,46.1
GCGGTATCCGC ((((...)))),-24,54.9

Sequence,folding enthalpy [1] [kcal/mol],Tm [2] [°C]
GTATCCGGAAACAGATAC (((((.(....).))))),-23.4,31.7
GATCTGTTCGCAGATC ((((((....)))))),-47.6,53.4
GTGTATGGAAACATATGC (..((((....))))..),-24.1,30.7
GCCATGACGAAAGTCGGC (((..(((....)))))),-20,51
GTAATGGGAAACCACTAC (((.(((....))).))),-15.9,27.6
GTTCCCGGAAACGGGGAC ((.((((....)))).)),-26.8,58.5
GGGAGCTCGAAAGAGCCC (((..(((....)))))),-11.2,57.2
GATCTTCGATAAGATC ((((((....)))))),-24.7,40.2
GCGAGTGTCGC ((((...)))),-13.9,47
CGTCTCGGAAACGACACG (((.(((....))).))),-31.2,35.5
GATCCTGTGAGGATC ((((((...)))))),-32.3,53.3
GATCTTATAAAGATC ((((((...)))))),-29.4,44
GCGGCATCGAAAGATCGC (((..(((....)))))),-22.7,45.6
GATCATCACCATGATC ((((((....)))))),-36.1,46.8
GCGTACGGAAACGCACGC ((((.((....)).)))),-46.7,55.4
GTGACCGAAAGGTAACAC ((((((....)))..))),-16.9,47.1
GCATCTGGAAACAGATAC (.(((((....))))).),-16.8,36.3
GCCACCGAAAGGTAAGGC ((((((....)))..))),-26.9,52.6
GATCACGCCGGTGATC ((((((....)))))),-38.7,60.7
GTTAGACGAAAGTCGAAC (((.(((....))).))),-23.5,52.4
GAAAGGGGAAACCTTTTC ((((.((....)).)))),-27.1,34.2
